In ChEMBL document CHEMBL1799999, “N-benzoylated phenoxazines and phenothiazines: synthesis, antiproliferative activity, and inhibition of tubulin polymerization” (J Med Chem, 2011) one finds IC50 data, which are given here for 55 molecules.

The subject of assay [1] is K562. Description: Antiproliferative activity against human K562 cells after 48 hrs by hemocytometric analysis. Type of assay: functional, cell-based. As to conditions: K562, 48 h. The procedure, abridged:
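K562 cells in RPMI 1640 with 10% FBS at 37 °C/5% CO2, plated at 2 × 10^5 cells/mL. Compounds in DMSO/methanol 1:1, final vehicle 0.5%. Cells counted in a Neubauer hemocytometer after 48 h and expressed as % of untreated control. Triplicate wells, three experiments; IC50 by nonlinear regression.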

Assay [2] deals with Tubulin (Sus scrofa, UniProt P02554+P02550). Description: Inhibition of pig tubulin polymerization determined after 45 mins at 37 degC by turbidimetric analysis. Type of assay: protein assay. Put shortly: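 Microtubule protein (80–90% tubulin with MAPs) from porcine brain, isolated by two cold/warm cycles. Buffer: 20 mM PIPES pH 6.8, 80 mM NaCl, 0.5 mM MgCl2, 1 mM EGTA, 1 mM DTT. Protein at 1.2 mg/mL (about 10 μM tubulin) with 0.6 mM GTP, 1% DMSO, 37 °C.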

Assay [3] concerns SK-OV-3. Description: Antiproliferative activity against human SKOV3 cells after 48 hrs by alamar blue assay. Type of assay: functional, cell-based. As to conditions: SK-OV-3, 48 h. The procedure, abridged:
(§1)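 Cells seeded in growth medium and grown 24 h at 37 °C/5% CO2. 10 mM DMSO stocks diluted in half-log steps into medium, final DMSO 0.316%. After 45 h of compound exposure, AlamarBlue (resazurin) added for a further 3 h, giving 48 h total. Fluorescence read at 590 nm against untreated and cell-free blanks. At least two replicates; IC50 by nonlinear regression.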
On the technique in general: The colour change of resazurin is a common sign of viable cells or microbes.

Assay [4] deals with DLD-1. Description: Antiproliferative activity against human DLD1 cells after 48 hrs by alamar blue assay. Conditions: DLD-1, 48 h. Type of assay: functional, cell-based. The procedure, abridged:
as §1

Assay [5] relates to COLO 205. Description: Antiproliferative activity against human COLO205 cells after 48 hrs by alamar blue assay. The assay is classed as functional, cell-based. Conditions: COLO 205, 48 h. Put shortly: as §1
Assay [6] concerns NCI-H460. Description: Antiproliferative activity against human NCI-H460 cells after 48 hrs by alamar blue assay. Type of assay: functional, cell-based. As to conditions: NCI-H460, 48 h. The procedure, abridged:
as §1

Assay [7] has as its system SW480. Description: Antiproliferative activity against human SW480 cells after 48 hrs by alamar blue assay. The assay is classed as functional, cell-based. As to conditions: SW480, 48 h. The procedure, abridged:
as §1

Assay [8] in a line: cells. As to conditions: Homo sapiens, 451Lu, 48 h.
Assay [9] has as its system BT-549. Description: Antiproliferative activity against human BT549 cells after 48 hrs by alamar blue assay. As to conditions: BT-549, 48 h. The assay is classed as functional, cell-based. Put shortly:
as §1

By IC50 is commonly meant the midpoint of a concentration-inhibition curve. Low readings indicate greater potency, high ones weaker potency.

Consider `COc1ccc(C(=O)N2c3ccccc3Sc3ccc(Cl)cc32)cc1`, for which the figures for the half-inhibitory concentration (IC50) in [1] and in [2] were 840 nM and 870 nM, respectively.

Regarding `O=C(c1ccccc1)N1c2ccccc2S(=O)(=O)c2ccc(Cl)cc21`, in assay [1], the IC50 is above 30000 nM.

With `COc1ccc(C(=O)N2c3ccccc3[S+]([O-])c3ccccc32)cc1O`, the IC50 was 300 nM in assay [1] and 8400 nM in assay [2].

`O=C(c1ccc(C(F)(F)F)cc1)N1c2ccccc2Oc2ccc(Cl)cc21` had an IC50 in [1] above 75000 nM.

In assay [1], `O=C(c1ccccc1)N1c2ccccc2Sc2ccccc21` displayed an IC50 above 30000 nM.

Consider `CN(C)c1ccc(C(=O)N2c3ccccc3Oc3ccc(Cl)cc32)cc1`, for which the IC50 in [1] was 1210 nM; in [2], 880 nM.

In the case of `COc1ccc(C(=O)N2c3cc(Cl)ccc3Oc3ccc(Cl)cc32)cc1`, the IC50 turned out to be 490 nM in assay [1] and 700 nM in assay [2].

Consider `COc1ccc(C(=O)N2c3ccccc3S(=O)(=O)c3ccc(OC)cc32)cc1`, for which the IC50 in assay [1] amounted to 1580 nM; in assay [2], 4690 nM.

The molecule `O=C(c1ccccc1)N1c2ccccc2[S+]([O-])c2ccccc21` came in with a half-maximal inhibitory concentration (IC50) in assay [1] above 30000 nM.

In assay [1], `COc1ccc(CC(=O)N2c3ccccc3Sc3ccc(Cl)cc32)cc1` gave an IC50 of 8000 nM.

As for `COc1ccc(C(=O)N2c3ccccc3Oc3ccccc32)cc1`, the IC50 in assay [1] is 33 nM; in [3] it was 210 nM; in assay [4], 250 nM; in assay [5], 240 nM; in assay [6], 270 nM; in assay [7], 240 nM. Besides, the results for the IC50 in [8], in assay [9] and in assay [2] were 60 nM, 120 nM and 1100 nM, respectively.

As for `COc1ccc(C(=O)N2c3ccccc3Sc3ccccc32)cc1`, the concentration for half-maximal inhibition (IC50) in assay [1] is 330 nM; in assay [2], 2230 nM.

For the molecule `COc1ccc(CC(=O)N2c3ccccc3Oc3ccc(Cl)cc32)cc1`, the IC50 in assay [1] came out at 550 nM; in [2], 1100 nM.

For the molecule `COc1cc(C(=O)N2c3ccccc3[S+]([O-])c3ccc(Cl)cc32)cc(OC)c1OC` (stereo not drawn), the figures for the IC50 in [1] and in [2] were 35000 nM and above 10000 nM, respectively.

Take `N#Cc1ccc2c(c1)Oc1ccccc1N2`: the half-inhibitory concentration (IC50) in assay [1] and in [2] was above 10000 nM each time.

In the case of `COc1ccc(C(=O)N2c3ccccc3[S+]([O-])c3ccc(Cl)cc32)cc1` (stereo not drawn), the IC50 was 1400 nM in assay [1] and 2790 nM in assay [2].

Molecule `O=C(c1ccccc1)N1c2ccccc2Sc2ccc(Cl)cc21` displayed an IC50 in assay [1] above 30000 nM.

Turning to `COc1ccc(C(=O)N2c3ccccc3Oc3cccc(C#N)c32)cc1`, the IC50 in [1] is 120 nM; in assay [2] it was 960 nM.

`COc1ccc(C(=O)N2c3ccccc3Sc3ccc(C(F)(F)F)cc32)cc1`: the IC50 is 4600 nM in [1] and above 10000 nM in assay [2].

`COc1cc(C(=O)N2c3ccccc3Oc3ccc(Cl)cc32)cc(OC)c1O`: the IC50 came out at 4630 nM in assay [1] and 680 nM in assay [2].

As to `COc1ccc(C(=O)N2c3ccccc3Oc3ccc(C#N)cc32)cc1`, the concentration for half-maximal inhibition (IC50) was found to be 160 nM in assay [1] and 2700 nM in assay [2].

`COc1cc(C(=O)N2c3ccccc3Oc3ccc(Cl)cc32)cc(OC)c1OC`: in [1], the IC50 turned out to be 24000 nM.

With `COc1cc(C(=O)N2c3ccccc3S(=O)(=O)c3ccccc32)cc(OC)c1OC`, the IC50 in assay [1] stood at 2600 nM; in [2], 2460 nM.

Regarding `COc1ccc(C(=O)N2c3ccccc3S(=O)(=O)c3ccc(Cl)cc32)cc1`, the IC50 in [1] was 800 nM; in [2], 1050 nM.

For the molecule `Clc1ccc2c(c1)Nc1ccccc1O2`, the IC50 is above 30000 nM in assay [1] and above 10000 nM in assay [2].

`CC(=O)N1c2ccccc2Oc2ccc(Cl)cc21` gave an IC50 in assay [1] above 30000 nM.

In the case of `COc1cccc(C(=O)N2c3ccccc3Oc3ccc(Cl)cc32)c1`, the values for the IC50 in assay [1] and in [2] were 1380 nM and 650 nM, respectively.

On to `COc1ccc(CC(=O)N2c3ccccc3Oc3ccccc32)cc1`, for which the IC50 was 4810 nM in assay [1] and above 10000 nM in assay [2].

For the molecule `COc1ccc(C(=O)N2c3ccccc3Oc3ccc(Cl)cc32)cc1`, the IC50 in assay [1] was 140 nM; in [3] it was 350 nM; in assay [4] it was 540 nM; in assay [5], 430 nM; in assay [6] it was 680 nM; in assay [7], 530 nM. Also, the IC50 in [8] was 90 nM; in assay [9], 330 nM; in assay [2], 570 nM.

For `COc1ccc(C(=O)N2c3ccccc3S(=O)(=O)c3ccccc32)cc1O`, the IC50 is 180 nM in assay [1] and 3000 nM in assay [2].

Take `O=C(c1ccc([N+](=O)[O-])cc1)N1c2ccccc2Oc2ccc(Cl)cc21`: the concentration for half-maximal inhibition (IC50) in [1] is above 80000 nM; in [2], 5030 nM.

Take `COc1cc(C(=O)N2c3ccccc3Sc3ccc(Cl)cc32)cc(OC)c1OC`: the IC50 in [1] was 11000 nM; in assay [2], above 10000 nM.

`O=C(c1ccc(Br)cc1)N1c2ccccc2Oc2ccc(Cl)cc21` yielded an IC50 in [1] above 25000 nM.

For the molecule `COc1cc(C(=O)N2c3ccccc3[S+]([O-])c3ccccc32)cc(OC)c1OC`, the IC50 is 8030 nM in [1] and above 10000 nM in assay [2].

`COc1cc(C(=O)N2c3ccccc3S(=O)(=O)c3ccc(Cl)cc32)cc(OC)c1OC`: the IC50 in assay [1] was 4200 nM; in assay [2] it was above 10000 nM.

As to `COc1ccc(C(=O)N2c3ccccc3[S+]([O-])c3ccccc32)cc1`, the IC50 in assay [1] came to 420 nM; in assay [2], 9390 nM.

Consider `COc1ccc(C(=O)N2c3ccccc3[S+]([O-])c3ccc(OC)cc32)cc1` (stereo not drawn), for which the IC50 in [1] worked out at 1650 nM; in [2], 23310 nM.

In the case of `O=C(c1ccc2c(c1)OCO2)N1c2ccccc2Oc2ccc(Cl)cc21`, the IC50 in assay [1] stood at 1120 nM; in assay [2], 1130 nM.

For `N#Cc1ccc2c(c1)Oc1ccccc1N2C(=O)c1ccccc1`, the 50% inhibitory concentration (IC50) was determined as 230 nM in assay [1] and 1200 nM in assay [2].

For `COC(=O)Nc1nc2cc(C(=O)c3cccs3)ccc2[nH]1` [NOCODAZOLE], the IC50 in assay [3] amounted to 80 nM; in [4], 190 nM; in assay [5], 88 nM; in [6] it was 68 nM; in [7] it was 120 nM; in [8], 72 nM. The molecule also had an IC50 in assay [9] of 69 nM.

With `CC(=O)O[C@H]1C(=O)[C@@]2(C)[C@H]([C@H](OC(=O)c3ccccc3)[C@]3(O)C[C@H](OC(=O)[C@H](O)[C@@H](NC(=O)c4ccccc4)c4ccccc4)C(C)=C1C3(C)C)[C@]1(OC(C)=O)CO[C@@H]1C[C@@H]2O` [PACLITAXEL], the concentration for half-maximal inhibition (IC50) in assay [3] was 6 nM; in [4], 50 nM; in [5], 5 nM; in [6], 4 nM; in assay [7], 11 nM; in assay [9], 6 nM.

In the case of `Clc1ccc2c(c1)Nc1ccccc1S2`, the IC50 in assay [1] is above 100000 nM.

Take `N#Cc1ccc2c(c1)Oc1ccccc1N2C(=O)c1ccc(Cl)cc1`: the IC50 was determined as 490 nM in assay [1] and 2390 nM in assay [2].

Consider `COc1cc(C(=O)N2c3ccccc3Sc3ccccc32)cc(OC)c1OC`, for which the values for the IC50 in [1] and in assay [2] were 1860 nM and 4960 nM, respectively.

Take `O=C(c1ccc(Cl)cc1)N1c2ccccc2Oc2ccc(Cl)cc21`: the IC50 was 20000 nM in assay [1] and 2420 nM in assay [2].

As to `COc1ccc(C(=O)N2c3ccccc3Sc3ccccc32)cc1O`, the IC50 stood at 210 nM in [1] and 1400 nM in assay [2].

As to `COc1ccc(C(=O)CN2c3ccccc3Oc3ccc(Cl)cc32)cc1`, the IC50 in [1] was above 20000 nM.

`O=C(c1ccccc1)N1c2ccccc2[S+]([O-])c2ccc(Cl)cc21` (stereo not drawn) displayed a half-inhibitory concentration (IC50) in [1] above 30000 nM.

Take `COc1ccc(C(=O)N2c3ccccc3Sc3ccc(OC)cc32)cc1`: the IC50 in assay [1] came to 970 nM; in assay [2] it was 3230 nM.

The molecule `COc1ccc(C(=O)N2c3ccccc3Sc3ccccc32)cc1OCc1ccccc1` returned an IC50 in assay [1] above 30000 nM.

In assay [1], `c1ccc2c(c1)Nc1ccccc1S2` [PHENOTHIAZINE] gave a half-inhibitory concentration (IC50) above 100000 nM.

On to `COc1ccc(C(=O)N2c3ccccc3Sc3ccc(SC)cc32)cc1`, for which the IC50 in [1] worked out at 3620 nM; in assay [2], 1430 nM.

In assay [1], `O=C(c1ccccc1)N1c2ccccc2S(=O)(=O)c2ccccc21` yielded an IC50 above 30000 nM.

In the case of `c1ccc2c(c1)Nc1ccccc1O2` [PHENOXAZINE], the figures for the half-inhibitory concentration (IC50) in assay [1] and in assay [2] were above 30000 nM and above 10000 nM, respectively.

As for `COc1ccc(C(=O)N2c3ccccc3S(=O)(=O)c3ccccc32)cc1`, the IC50 came out at 280 nM in assay [1] and 2530 nM in assay [2].
